Source: paper PMC4027032 (Journal of the American Chemical Society, 2011)

Columns and labels:
[1] = λirr = 400 nm; cited from earlier work
papain = target: T1, papain (Carica papaya, UniProt P00784); test: Papain inhibition, chromogenic substrate BAPNA; format: biochemical; details: inhibitor 1 alone; papain 650 nM, phosphate buffer pH 6.5, 11% DMSO
T1 sequence (P00784 134-345): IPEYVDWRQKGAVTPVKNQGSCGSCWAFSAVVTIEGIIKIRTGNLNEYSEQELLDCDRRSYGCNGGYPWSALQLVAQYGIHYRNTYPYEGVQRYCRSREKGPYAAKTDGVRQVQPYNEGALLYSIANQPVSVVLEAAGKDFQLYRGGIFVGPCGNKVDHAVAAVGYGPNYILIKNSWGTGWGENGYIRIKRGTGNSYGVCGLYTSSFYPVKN

human cathepsin B = human cathepsin B (Homo sapiens, UniProt P07858); test: Cathepsin B inhibition, fluorogenic substrate Z-Arg-Arg-AMC; format: biochemical; details: 1 alone; acetate buffer pH 6.0, cat B 8 nM, 1% DMSO
Method in brief: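 Human cathepsin B at 8 nM in 0.4 M acetate buffer (pH 6.0, 4 mM EDTA, 8 mM DTT, final 1% DMSO), with Z-Arg-Arg-AMC at 100 μM. Reactions were run in the dark or after 10 min irradiation of the test compound (250 W tungsten halogen lamp, >395 nm, H2O filter). IC50 came from a sigmoidal fit of activity versus log[inhibitor], with 100% set by the no-inhibitor control.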

human cathepsin K = target: T2, human cathepsin K (Homo sapiens, UniProt P43235); test: Cathepsin K inhibition, fluorogenic substrate Z-Gly-Pro-Arg-AMC; format: biochemical; details: 1 alone; acetate buffer pH 5.5, cat K 20 nM, 1% DMSO
T2 sequence (P43235 115-329): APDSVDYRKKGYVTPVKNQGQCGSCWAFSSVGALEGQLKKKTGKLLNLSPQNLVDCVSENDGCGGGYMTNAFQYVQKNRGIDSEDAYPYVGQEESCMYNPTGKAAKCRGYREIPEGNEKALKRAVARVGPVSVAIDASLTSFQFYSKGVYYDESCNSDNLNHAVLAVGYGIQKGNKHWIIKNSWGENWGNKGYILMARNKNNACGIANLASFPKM
Method in brief: (§1)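 Human cathepsin K or L at 20 nM in 0.4 M acetate buffer (pH 5.5, 4 mM EDTA, 8 mM DTT, final 1% DMSO). Substrates at 100 μM were Z-Gly-Pro-Arg-AMC for K and Z-Phe-Arg-AMC for L. Reactions were run in the dark or after 10 min irradiation (250 W tungsten halogen lamp, >395 nm, H2O filter). IC50 came from a sigmoidal fit versus log[inhibitor], with 100% set by the no-inhibitor control.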

human cathepsin L = human cathepsin L (Homo sapiens, UniProt P07711); test: Cathepsin L inhibition, fluorogenic substrate Z-Phe-Arg-AMC; format: biochemical; details: 1 alone; acetate buffer pH 5.5, cat L 20 nM, 1% DMSO
Method in brief: as §1

[2] = target: human cathepsin B in DU145 lysates (Homo sapiens, UniProt P07858); test: Cathepsin B activity in DU145 cell lysates, Z-Arg-Arg-AMC; format: biochemical; details: 1 alone; DU145 lysate
Method in brief: (§2)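 Cathepsin B activity was measured in DU145 or hBMSC cell lysates with fluorogenic Z-Arg-Arg-AMC at 100 μM, run in the dark or after the test compound was irradiated for 10 min with a 250 W tungsten halogen lamp (>395 nm, H2O filter). Activity was plotted against log[inhibitor] and fit to a sigmoidal curve to give IC50, with 100% set by the no-inhibitor control.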

[3] = target: human cathepsin B in hBMSC lysates (Homo sapiens, UniProt P07858); test: Cathepsin B activity in hBMSC lysates, Z-Arg-Arg-AMC; format: biochemical; details: 1 alone; hBMSC lysate
Method in brief: as §2

Sequence of human cathepsin L (P07711 114-333): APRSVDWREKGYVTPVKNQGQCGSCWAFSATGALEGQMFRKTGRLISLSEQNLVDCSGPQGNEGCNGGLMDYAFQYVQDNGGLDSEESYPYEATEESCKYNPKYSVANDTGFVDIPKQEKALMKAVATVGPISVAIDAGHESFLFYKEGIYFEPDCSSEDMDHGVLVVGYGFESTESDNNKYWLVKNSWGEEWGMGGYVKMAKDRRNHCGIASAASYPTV

Compound	overall photoaquation quantum yield ΦR→P [1]	IC50 (papain) [nM]	IC50 (human cathepsin B) [µM]	IC50 (human cathepsin K) [µM]	IC50 (human cathepsin L) [µM]	IC50 [2] [µM]	IC50 [3] [µM]
CC#N.CC#N.[Cl-].[Cl-].[Ru+2].c1ccc(-c2ccccn2)nc1.c1ccc(-c2ccccn2)nc1 [cis-[Ru(bpy)2(MeCN)2]Cl2]	0.21						
CC(=O)N[C@@H](Cc1ccccc1)C(=O)NCC#N [compound 1, Ac-Phe-NHCH2CN, reference compound]		638	133	12	72	182	183
